From ChEMBL document CHEMBL3808278, “Design, Synthesis, and Biological Evaluation of Imidazo[1,5-a]quinoline as Highly Potent Ligands of Central Benzodiazepine Receptors” (J Med Chem, 2016)
pKi: −log10 of the molar value. Activity calls are given as the source filed them. The calls are words filed in the database; no cut-off is given here.

What was measured:
Mus musculus [1] = assay: Antiamnestic activity in mouse assessed as prevention of scopalamine-induced amnesia at 10 mg/kg, po administered 30 mins before test by passive avoidance test; type: functional, organism-based
Outline: (§1)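 Passive avoidance in mice: compounds were given per os 30 min before the test, and scopolamine 1.5 mg kg-1 i.p. immediately after the punishment. Read-out was time recorded during the retention session. Values are mean ± SEM of at least 10 mice, compared with vehicle-treated animals.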

[2] = Displacement of [3H]-flumazenil from central-type benzodiazepine receptor in bovine cortical membrane after 90 mins by liquid-phase scintillation beta-counting method; type: cell membranes, Bos taurus
Outline: (§2)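 Competition binding against radiolabelled antagonist [3H]flumazenil in cortical membranes (bovine; human where listed); Ki reported as mean ± SEM of three independent determinations.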

Rattus norvegicus [3] = species: Rattus norvegicus; assay: Antagonist activity at central-type benzodiazepine receptor in Sprague-Dawley rat cerebrocortical synaptoneurosomes assessed as decrease in 36Cl- flow after 10 secs by liquid-phase scintillation beta-counting method
Mus musculus [4] = assay: Neurotoxicity in mouse assessed as effect on neurological and muscular abilities at 10 mg/kg, po after 30 mins by Hole-Board test; type: toxicity, organism-based; conditions: in vivo, 0.5 h
Outline: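 Hole-board test 30 min after oral dosing at 10 mg kg-1 counted movements (motor activity) and head inspections (exploratory activity). Values are mean ± SEM of at least 10 mice, compared with vehicle controls.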

Mus musculus [5] = assay: Anxiolytic activity in mouse assessed as increase in time spent in light box at 1 mg/kg, po administered 30 mins before test by light-dark box test; type: functional, organism-based
Outline: (§3)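 Light-dark box in mice measured time in the light compartment. Compounds were given per os 30 min before testing, and diazepam 1 mg kg-1 subcutaneously as reference. Values are mean ± SEM of at least 10 mice, compared with vehicle-treated animals.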

Mus musculus [6] = assay: Anxiolytic activity against mouse assessed as increase in time spent in light box at 10 mg/kg, po administered 30 mins before test by light-dark box test; type: functional, organism-based; outline: as §3
Bos taurus = species: Bos taurus; assay: Selectivity ratio, ratio of Ki for central-type benzodiazepine receptor in bovine cortical membrane to Ki for central-type benzodiazepine receptor in bovine cortical membrane in presence of 50 uM of GABA; type: cell membranes
Mus musculus [7] = species: Mus musculus; assay: Myorelaxant effect in mouse assessed as effect on motor coordination after 30 mins by rotarad test; type: organism-based; conditions: in vivo, 0.5 h
Outline: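 Rota-rod test of motor coordination in mice, with compounds given per os 30 min before testing. Values are mean ± SEM of at least 10 mice.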

Rattus norvegicus [8] = species: Rattus norvegicus; assay: Partial agonist activity at central-type benzodiazepine receptor in Sprague-Dawley rat cerebrocortical synaptoneurosomes assessed as increase in 36Cl- influx after 10 secs by liquid-phase scintillation beta-counting method
[9] = Displacement of [3H]-flumazenil from central-type benzodiazepine receptor in human cortical membrane after 90 mins by liquid-phase scintillation beta-counting method; type: cell membranes; outline: as §2
Homo sapiens = species: Homo sapiens; assay: Selectivity ratio, ratio of Ki for central-type benzodiazepine receptor in human cortical membrane to Ki for central-type benzodiazepine receptor in human cortical membrane in presence of 50 uM of GABA; type: cell membranes
Rattus norvegicus [10] = species: Rattus norvegicus; assay: Inverse agonist activity at central-type benzodiazepine receptor in Sprague-Dawley rat cerebrocortical synaptoneurosomes assessed as decrease in 36Cl- flow after 10 secs by liquid-phase scintillation beta-counting method
Mus musculus [11] = assay: Antiamnestic activity in scopolamine induced mouse amnesia model assessed as time of retention session in light box at 30 mg/kg, po administered 30 mins before test by passive avoidance test (reference value: 44.8 +/- 8.1 secs); type: functional; outline: as §1
Rattus norvegicus [12] = species: Rattus norvegicus; assay: Selectivity ratio, ratio of Ki for central-type benzodiazepine receptor in rat cortical membrane to Ki for central-type benzodiazepine receptor in rat cortical membrane in presence of 50 uM of GABA; type: cell membranes
Outline: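 GABA ratio is Ki without GABA divided by Ki with 50 µM GABA, from [3H]flumazenil competition binding in cortical membranes. Per the table footnote, ratio values were obtained in rat cortical membranes.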

[13] = Binding affinity to rat cortical membrane central-type benzodiazepine receptor measured after 90 mins by liquid-phase scintillation beta-counting method
Rattus norvegicus [14] = species: Rattus norvegicus; assay: Partial inverse agonist activity at central-type benzodiazepine receptor in Sprague-Dawley rat cerebrocortical synaptoneurosomes assessed as decrease in 36Cl- flow after 10 secs by liquid-phase scintillation beta-counting method
Brain [15] = assay: Neuroprotective activity against oxygen-glucose deprivation and reoxygenation-induced injury in Sprague-Dawley rat brain cortical slices assessed as maximum recovery in LDH release at 50 uM treated during 90 mins of reperfusion phase measured after 90 mins by spetrophotometric method; type: functional
Outline: (§4)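 Rat brain cortical slices in ACSF underwent 30 min oxygen/glucose deprivation, then 90 min reoxygenated ACSF (reperfusion). Controls were kept 120 min in ACSF. Compounds (0.1–100 µM) were added only during reperfusion, and LDH release was measured. Data are means ± SEM of at least 4 experiments, analysed by ANOVA with Dunnett post test. The effective concentration is that giving the largest reduction, and recovery is the % reversion at that concentration.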

Mus musculus [16] = assay: Anxiolytic activity in mouse assessed as time spent in light box at 10 mg/kg, po administered 30 mins before test by light-dark box test; type: functional; outline: as §3
Mus musculus [17] = assay: Antiamnestic activity in scopolamine induced mouse amnesia model assessed as time spent in light box at 1 mg/kg, po administered 30 mins before test by passive avoidance test; type: functional, organism-based; outline: as §1
Brain [18] = assay: Neuroprotective activity against oxygen-glucose deprivation and reoxygenation-induced injury in Sprague-Dawley rat brain cortical slices assessed as maximum recovery in LDH release at 5 uM treated during 90 mins of reperfusion phase measured after 90 mins by spetrophotometric method; type: functional; outline: as §4

Row | SMILES | pKi [2] | Antagonist activity (Rattus norvegicus [3]) | Ratio Ki (Bos taurus) | other results
1 | CCCN(CCC)C(=O)c1c(C)c2c(C(=O)OC(C)(C)C)ncn2c2ccccc12 | 9.00 | Active | 1.1 | Activity (Mus musculus [1]): Active; Activity (Mus musculus [4]): Non-toxic; Activity (Mus musculus [5]): Active; Activity (Mus musculus [6]): Active; Activity (Mus musculus [7]): Non-toxic
2 | CCCN(CCC)C(=O)c1cc2c(C(=O)OCC)ncn2c2ccccc12 | 9.04 | Active | 1 | 
3 | CCOC(=O)c1ncn2c1c(C)c(C(=O)N(C)Cc1ccccc1)c1ccccc12 | 8.19 | Active | 1.1 | 
4 | CC(=O)N1Cc2c(C(=O)OC(C)(C)C)ncn2-c2ccc(F)cc21 | 9.00 | Active | 1 | Activity (Rattus norvegicus [8]): Active; pKi [9]: 8.70; Ratio Ki (Homo sapiens): 1
5 | CN(Cc1ccccc1)C(=O)c1ncn2c1cc(-c1ccccc1)c1ccccc12 | 6.35 | Active | 0.92 | 
6 | CCOC(=O)Cc1c(-c2ccccc2)c2ccccc2n2cnc(C(=O)OCC)c12 | 8.42 |  | 0.72 | Activity (Rattus norvegicus [10]): Active
7 | CCOC(=O)c1ncn2c1c(C)c(C(=O)OC(C)(C)C)c1ccccc12 | 9.00 |  | 1.4 | Activity (Rattus norvegicus [8]): Active
8 | CCOC(=O)c1ncn2c1cc(C(=O)N(C)Cc1ccccc1)c1ccccc12 | 7.70 |  | 0.52 | Activity (Rattus norvegicus [10]): Active
9 | CCOC(=O)c1ncn2c1cc(-c1ccccc1)c1ccccc12 | 7.38 | Active | 0.9 | 
10 | CCOC(=O)c1ncn2c1cc(C(=O)N(C)C)c1ccccc12 | 8.09 |  | 1.3 | Activity (Rattus norvegicus [8]): Active; Activity (Mus musculus [11]): inactive; Activity (Mus musculus [4]): Non-toxic; Activity (Mus musculus [6]): Active; Activity (Mus musculus [7]): Non-toxic
11 | CCOC(=O)c1ncn2c1cc(C(=O)N(C)Cc1ccccc1)c1cc(C#C[Si](C)(C)C)ccc12 |  | Active |  | Ratio Ki (Rattus norvegicus [12]): 0.99; pKi [13]: 6.29
12 | CN1C(=O)CN=C(c2ccccc2F)c2cc([N+](=O)[O-])ccc21 [FLUNITRAZEPAM] | 8.28 |  | 1.68 | pKi [9]: 8.19; Ratio Ki (Homo sapiens): 1.61; Activity (Rattus norvegicus [14]): Active
13 | CCCc1c(C(=O)N(CC)CC)c2ccccc2n2cnc(C(=O)OCC)c12 | 6.77 |  | 0.9 | 
14 | CN(Cc1ccccc1)C(=O)c1cc2c(C(=O)OC(C)(C)C)ncn2c2ccccc12 | 7.85 | Active | 0.98 | 
15 | CCOC(=O)c1ncn2c1CN(C(C)=O)c1cc(F)ccc1-2 | 8.66 |  | 0.75 | Activity (Rattus norvegicus [8]): Active; pKi [9]: 8.57; Ratio Ki (Homo sapiens): 0.95; Activity (Rattus norvegicus [14]): Active
16 | CC(C)(C)OC(=O)c1ncn2c1cc(-c1ccccc1)c1ccccc12 | 7.26 |  | 0.8 | Activity (Rattus norvegicus [10]): Active
17 | CCCN(CCC)C(=O)c1cc2c(C(=O)OC(C)(C)C)ncn2c2ccccc12 | 8.92 | Active | 1.1 | 
18 | C#Cc1ccc2c(c1)c(C(=O)N(C)Cc1ccccc1)cc1c(C(=O)OCC)ncn12 |  | Active |  | Ratio Ki (Rattus norvegicus [12]): 0.95; pKi [13]: 6.79
19 | C#CCN(C)C(=O)c1c(C)c2c(C(=O)OCC)ncn2c2ccccc12 | 8.92 | Active | 1 | 
20 | CCOC(=O)c1ncn2c1c(C(=O)OCC)c(-c1ccccc1)c1ccccc12 | 5.66 |  | 0.66 | Activity (Rattus norvegicus [10]): Active

Row | SMILES | pKi [2] | Antagonist activity (Rattus norvegicus [3]) | Ratio Ki (Bos taurus) | other results
21 | CN(C)C(=O)c1ncn2c1cc(-c1ccccc1)c1ccccc12 | 5.45 |  | 1.44 | Activity (Rattus norvegicus [8]): Active
22 | CCCc1c(C(=O)N(CC)CC)c2ccccc2n2cnc(C(=O)OC(C)(C)C)c12 | 5.54 |  | 1.1 | 
23 | CCOC(=O)c1cc2c(cn1)[nH]c1ccccc12 |  |  |  | Activity (Rattus norvegicus [14]): Active
24 | Cc1c(-c2ccccc2)c2ccccc2n2cnc(C(=O)OC(C)(C)C)c12 | 8.00 | Active | 1 | 
25 | CCOC(=O)c1ncn2c1c(C)c(C(=O)O)c1ccccc12 | 6.98 |  | 1.2 | Activity (Rattus norvegicus [8]): Active
26 | CN(C)C(=O)c1cc2c(C(=O)OC(C)(C)C)ncn2c2ccccc12 | 7.96 |  | 1.6 | Activity (Rattus norvegicus [8]): Active
27 | CCCc1c(C(=O)N(CCC)CCC)c2ccccc2n2cnc(C(=O)OC(C)(C)C)c12 | 5.84 | Active | 1 | 
28 | CCOC(=O)c1ncn2c1c1c(c3ccccc32)CCC1 | 7.74 |  | 1.3 | 
29 | CCOC(=O)c1ncn2c1CN(C)C(=O)c1cc(F)ccc1-2 [FLUMAZENIL] | 8.72 |  | 1.03 | pKi [9]: 8.70; Ratio Ki (Homo sapiens): 1.02; Activity (Rattus norvegicus [14]): Active
30 | CCCN(CCC)C(=O)c1c(CC)c2c(C(=O)OCC)ncn2c2ccccc12 | 8.60 |  | 1.5 | Activity (Rattus norvegicus [8]): Active; Activity (Mus musculus [1]): Active; Activity (Mus musculus [4]): Non-toxic; Activity (Mus musculus [6]): Active; Activity (Brain [15]): 44.3%; Activity (Mus musculus [7]): Non-toxic
31 | CCOC(=O)c1ncn2c1cc(C(=O)N(C)Cc1ccccc1)c1cc(F)ccc12 | 8.24 |  | 0.8 | Activity (Rattus norvegicus [10]): Active
32 | CCOC(=O)c1ncn2c1cc(C(=O)N(C)Cc1ccccc1)c1cc(Br)ccc12 |  | Active |  | Ratio Ki (Rattus norvegicus [12]): 0.9; pKi [13]: 7.62
33 | CCOC(=O)c1ncn2c1CN(C(C)=O)c1ccccc1-2 | 7.60 | Active | 0.9 | pKi [9]: 7.48
34 | CCCN(CCC)C(=O)c1c(CC)c2c(C(=O)OC(C)(C)C)ncn2c2ccccc12 | 8.25 |  | 1.4 | Activity (Rattus norvegicus [8]): Active; Activity (Mus musculus [1]): Active; Time (Mus musculus [16]): 172.5 s; Activity (Mus musculus [4]): Non-toxic; Activity (Mus musculus [17]): Active; Activity (Brain [18]): 44.4%; Activity (Mus musculus [7]): Non-toxic
35 | CC(=O)N1Cc2c(C(=O)OC(C)(C)C)ncn2-c2ccccc21 | 8.14 | Active | 0.98 | pKi [9]: 8.11; Ratio Ki (Homo sapiens): 1.04
36 | CCOC(=O)c1ncn2c1cc(C(=O)N1CCN(C)CC1)c1ccccc12 | 7.26 | Active | 1 | 
37 | CCCCN(C)C(=O)c1cc2c(C(=O)OCC)ncn2c2ccccc12 | 8.72 |  | 0.76 | Activity (Rattus norvegicus [10]): Active; Activity (Mus musculus [1]): Active; Activity (Mus musculus [4]): Non-toxic; Activity (Mus musculus [6]): Active; Activity (Mus musculus [7]): Non-toxic
38 | CCOC(=O)c1ncn2c1c(CO)c(-c1ccccc1)c1ccccc12 | 8.74 |  | 1.18 | Activity (Rattus norvegicus [8]): Active; pKi [9]: 8.70; Activity (Brain [18]): 39.5%
39 | CCCc1c(C(=O)N(CCC)CCC)c2ccccc2n2cnc(C(=O)OCC)c12 | 7.47 | Active | 1.1 | 
